Measured values reported in ChEMBL document CHEMBL1129041, “Design of orally active dual inhibitors of neutral endopeptidase and angiotensin-converting enzyme with long duration of action” (J Med Chem, 1996).

Legend:
[1] = molecular target: T1, Neprilysin (Mus musculus) (UniProt Q61391); assay: In vivo percent inhibition activity against kidney Neutral endopeptidase 2 hr after oral administration of a dose of 2.6 x 10e-5 mol/kg; assay type: organism-based
T1 sequence (whole entry): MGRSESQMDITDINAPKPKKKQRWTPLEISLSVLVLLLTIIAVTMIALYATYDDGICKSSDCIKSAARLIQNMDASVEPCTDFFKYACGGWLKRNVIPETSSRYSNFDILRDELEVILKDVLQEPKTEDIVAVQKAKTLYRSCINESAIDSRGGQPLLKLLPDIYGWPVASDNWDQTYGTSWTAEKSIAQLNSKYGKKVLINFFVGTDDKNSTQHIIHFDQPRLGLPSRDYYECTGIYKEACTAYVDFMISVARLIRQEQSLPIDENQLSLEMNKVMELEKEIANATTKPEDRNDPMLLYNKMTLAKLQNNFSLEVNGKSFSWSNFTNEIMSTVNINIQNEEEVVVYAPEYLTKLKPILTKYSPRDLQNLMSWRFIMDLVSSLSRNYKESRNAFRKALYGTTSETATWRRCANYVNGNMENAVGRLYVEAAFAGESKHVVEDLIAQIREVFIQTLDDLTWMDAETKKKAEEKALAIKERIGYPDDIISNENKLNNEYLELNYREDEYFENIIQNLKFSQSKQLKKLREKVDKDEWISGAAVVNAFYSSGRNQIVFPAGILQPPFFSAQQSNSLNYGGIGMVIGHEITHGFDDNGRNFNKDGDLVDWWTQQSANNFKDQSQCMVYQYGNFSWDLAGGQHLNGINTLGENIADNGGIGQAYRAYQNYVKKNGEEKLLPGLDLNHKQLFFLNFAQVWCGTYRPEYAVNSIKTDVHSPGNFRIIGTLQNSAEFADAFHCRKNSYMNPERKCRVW
How it was run: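 Mice given a single oral dose in 10% ethanol/10% cremophor/80% water; kidneys taken 2 h later and homogenized at 4 °C in 50 mM Tris-HCl pH 7.4. Membrane fraction (100000g) preincubated 5 min at 25 °C with bestatin and captopril, then incubated 10 min with [3H]-D-Ala2-Leu-enkephalin (2 × 10^-8 M). [3H]Tyr-D-Ala-Gly counted; blanks contained 10^-5 M retrothiorphan.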

[2] = molecular target: T2, Angiotensin-converting enzyme (Rattus norvegicus, UniProt P47820); assay: In vitro inhibition of rat angiotensin I converting enzyme
T2 sequence (P47820 whole entry): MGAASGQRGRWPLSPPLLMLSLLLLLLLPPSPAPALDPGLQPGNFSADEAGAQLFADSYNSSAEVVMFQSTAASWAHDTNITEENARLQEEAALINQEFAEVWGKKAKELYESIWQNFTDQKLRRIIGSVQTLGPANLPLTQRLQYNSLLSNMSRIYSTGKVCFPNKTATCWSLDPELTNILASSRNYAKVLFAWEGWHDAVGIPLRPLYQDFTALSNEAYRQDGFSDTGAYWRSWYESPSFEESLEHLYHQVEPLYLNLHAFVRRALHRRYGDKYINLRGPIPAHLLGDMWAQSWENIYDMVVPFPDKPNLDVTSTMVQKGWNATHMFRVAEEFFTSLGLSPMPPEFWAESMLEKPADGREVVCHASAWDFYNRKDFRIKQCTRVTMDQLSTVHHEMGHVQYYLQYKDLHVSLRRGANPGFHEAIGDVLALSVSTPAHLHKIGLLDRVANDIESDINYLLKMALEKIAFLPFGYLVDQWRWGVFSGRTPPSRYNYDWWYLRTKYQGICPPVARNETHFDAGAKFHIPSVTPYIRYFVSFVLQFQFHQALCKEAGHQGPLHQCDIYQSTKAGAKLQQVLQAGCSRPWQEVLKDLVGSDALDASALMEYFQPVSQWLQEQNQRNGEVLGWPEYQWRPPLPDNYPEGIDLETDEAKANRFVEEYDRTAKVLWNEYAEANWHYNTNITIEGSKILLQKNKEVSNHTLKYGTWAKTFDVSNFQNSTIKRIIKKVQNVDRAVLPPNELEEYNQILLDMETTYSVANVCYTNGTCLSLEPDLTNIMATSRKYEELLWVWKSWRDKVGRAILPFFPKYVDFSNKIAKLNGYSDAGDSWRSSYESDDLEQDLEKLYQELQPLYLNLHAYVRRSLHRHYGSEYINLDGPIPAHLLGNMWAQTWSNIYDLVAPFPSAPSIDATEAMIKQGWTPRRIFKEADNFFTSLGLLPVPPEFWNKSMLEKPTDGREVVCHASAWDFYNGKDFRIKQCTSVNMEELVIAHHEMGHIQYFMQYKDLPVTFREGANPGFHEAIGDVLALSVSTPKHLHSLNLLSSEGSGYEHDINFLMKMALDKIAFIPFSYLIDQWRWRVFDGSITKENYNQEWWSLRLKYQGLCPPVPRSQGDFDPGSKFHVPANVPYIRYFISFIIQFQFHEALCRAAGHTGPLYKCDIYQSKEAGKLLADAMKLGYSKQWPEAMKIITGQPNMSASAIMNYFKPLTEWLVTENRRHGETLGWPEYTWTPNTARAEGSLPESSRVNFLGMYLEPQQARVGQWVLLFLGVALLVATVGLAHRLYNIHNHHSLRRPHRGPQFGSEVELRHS
How it was run: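 ACE purified from rat testis, 0.02 pmol/100 µL final, preincubated 15 min at 37 °C with varying inhibitor in 50 mM Tris-HCl pH 8.0. N-Cbz-Phe-His-Leu added to 0.05 mM final, 15 min; stopped with 2 M NaOH. His-Leu measured fluorimetrically (ex 365, em 495 nm) against a His-Leu calibration curve. IC50 is the mean ± SEM of three experiments in triplicate.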

Neprilysin = molecular target: T3, Neprilysin (Oryctolagus cuniculus, UniProt P08049); assay: In vitro inhibition of neutral endopeptidase
T3 sequence (P08049 whole entry): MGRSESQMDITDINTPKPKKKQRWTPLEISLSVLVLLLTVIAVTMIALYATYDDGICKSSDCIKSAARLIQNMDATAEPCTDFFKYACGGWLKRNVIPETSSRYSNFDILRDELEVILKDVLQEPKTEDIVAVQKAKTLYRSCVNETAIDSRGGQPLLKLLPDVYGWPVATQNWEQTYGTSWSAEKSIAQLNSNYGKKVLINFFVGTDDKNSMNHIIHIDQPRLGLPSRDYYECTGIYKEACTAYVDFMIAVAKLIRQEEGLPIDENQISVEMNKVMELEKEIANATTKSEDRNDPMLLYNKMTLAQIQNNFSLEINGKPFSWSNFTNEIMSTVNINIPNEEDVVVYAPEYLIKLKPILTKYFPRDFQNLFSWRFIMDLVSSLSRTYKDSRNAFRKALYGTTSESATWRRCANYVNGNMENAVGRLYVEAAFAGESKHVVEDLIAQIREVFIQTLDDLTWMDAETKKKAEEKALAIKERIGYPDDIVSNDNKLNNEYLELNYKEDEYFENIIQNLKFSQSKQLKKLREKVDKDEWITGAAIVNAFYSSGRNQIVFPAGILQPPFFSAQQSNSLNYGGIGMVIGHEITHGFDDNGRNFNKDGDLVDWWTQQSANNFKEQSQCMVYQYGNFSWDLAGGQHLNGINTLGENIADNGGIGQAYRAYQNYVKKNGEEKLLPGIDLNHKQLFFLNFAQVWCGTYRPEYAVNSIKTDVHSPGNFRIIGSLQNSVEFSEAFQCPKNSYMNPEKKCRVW
How it was run: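 NEP purified from rabbit kidney, 1 pmol/100 µL final, preincubated 15 min at 25 °C with increasing inhibitor concentrations in 50 mM Tris-HCl pH 7.4. Substrate [3H]-D-Ala2-Leu-enkephalin at 20 nM final, 30 min; stopped with 0.5 M HCl. [3H]Tyr-D-Ala-Gly separated on polystyrene beads and counted by scintillation. IC50 is the mean ± SEM of three independent experiments run in triplicate.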

Row | SMILES | inhibition [1] | IC50 [2] | IC50 (Neprilysin)
1 | O=C(NCC(=O)N1[C@@H](c2ccc(O)cc2)CC[C@H]1C(=O)O)[C@@H](S)Cc1ccc(O)cc1 | 25% | 0.46 nM | 6.36 nM
2 | Cc1ccccc1[C@@H]1CCC(C(=O)O)N1C(=O)CNC(=O)[C@@H](S)Cc1ccc(O)cc1 (single isomer, unassigned) |  | 12.5 nM | 5.1 nM
3 | Cc1cccc([C@H]2CC[C@@H](C(=O)O)N2C(=O)CNC(=O)[C@@H](S)Cc2ccccc2)c1 |  | 6.2 nM | 2.3 nM
4 | O=C(NCC(=O)N1[C@@H](c2ccccc2)CC[C@H]1C(=O)O)[C@@H](S)Cc1ccc(O)cc1 |  | 4.2 nM | 3.4 nM
5 | COc1ccccc1[C@H]1CC[C@@H](C(=O)O)N1C(=O)CNC(=O)[C@@H](S)Cc1ccc(O)cc1 |  | 4.5 nM | 3.4 nM
6 | Cc1ccccc1[C@@H]1CCC(C(=O)O)N1C(=O)CNC(=O)[C@@H](S)Cc1ccccc1 (single isomer, unassigned; 17) |  | 33 nM | 8.5 nM
7 | O=C(NCC(=O)N1[C@@H](c2cccc(O)c2)CC[C@H]1C(=O)O)[C@@H](S)Cc1cccc(O)c1 |  | 3.2 nM | 4.3 nM
8 | Cc1ccccc1C1CC[C@H](C(=O)O)N1C(=O)CNC(=O)[C@@H](S)Cc1ccccc1 (single isomer, unassigned) |  | 112 nM | 25 nM
9 | CC[C@H](C)C(S)C(=O)NCC(=O)N1[C@@H](c2ccccc2)CC[C@H]1C(=O)O (some centres not stated) |  | 3.7 nM | 50 nM
10 | NCCCCC(S)C(=O)NCC(=O)N1[C@@H](c2ccccc2)CC[C@H]1C(=O)O (some centres not stated) |  | 403 nM | 500 nM
11 | O=C(NCC(=O)N1[C@@H](c2ccccc2O)CC[C@H]1C(=O)O)[C@@H](S)Cc1ccccc1 |  | 0.5 nM | 1 nM
12 | C[C@H](NC(=O)[C@@H](S)Cc1ccccc1)C(=O)N1[C@@H](c2ccccc2)CC[C@H]1C(=O)O |  | 45 nM | 10 nM
13 | O=C(NCC(=O)N1[C@@H](c2cccc(O)c2)CC[C@H]1C(=O)O)C(S)Cc1ccc(F)cc1 (some centres not stated) |  | 3.8 nM | 5.3 nM
14 | O=C(NCC(=O)N1[C@@H](c2ccccc2)CC[C@H]1C(=O)O)[C@H](S)Cc1ccccc1 |  | 25 nM | 3.2 nM
15 | O=C(NCC(=O)N1[C@@H](c2cccc(O)c2)CC[C@H]1C(=O)O)[C@@H](S)Cc1ccccc1 |  | 1.5 nM | 2.4 nM
16 | COc1ccc(C[C@H](S)C(=O)NCC(=O)N2[C@@H](c3ccccc3O)CC[C@H]2C(=O)O)cc1 |  | 0.42 nM | 2.2 nM
17 | O=C(O)c1ccc(CC(S)C(=O)NCC(=O)N2[C@@H](c3ccccc3O)CC[C@H]2C(=O)O)cc1 (some centres not stated) |  | 5.3 nM | 62 nM
18 | Nc1ccc([C@H]2CC[C@@H](C(=O)O)N2C(=O)CNC(=O)[C@@H](S)Cc2ccc(O)cc2)cc1 |  | 23 nM | 26 nM
19 | COc1ccc(C[C@H](S)C(=O)NCC(=O)N2[C@@H](c3ccccc3OC)CC[C@H]2C(=O)O)cc1 |  | 2.2 nM | 2.5 nM
20 | Cc1ccccc1[C@@H]1CCC(C(=O)O)N1C(=O)CNC(=O)[C@@H](S)Cc1ccccc1 (single isomer, unassigned; 18) |  | 48 nM | 17 nM
21 | Nc1ccc(C[C@H](S)C(=O)NCC(=O)N2[C@@H](c3ccccc3)CC[C@H]2C(=O)O)cc1 |  | 3.5 nM | 1.8 nM
22 | O=C(NCC(=O)N1[C@@H](c2ccccc2O)CC[C@H]1C(=O)O)C(S)Cc1ccc(Cl)cc1 (some centres not stated) |  | 0.9 nM | 1.2 nM
23 | Cc1cccc(C2CCC(C(=O)O)N2C(=O)CNC(=O)[C@@H](S)Cc2ccc(O)cc2)c1 (some centres not stated) |  | 3.1 nM | 1.5 nM
